Our source for the ED50, Activity and minimal effective dose values is ChEMBL document CHEMBL3272300, “Mapping the dopamine receptor. 1. Features derived from modifications in ring E of the neuroleptic butaclamol” (J Med Chem, 1979).

Calls of active or inactive are those of the source. No cut-off for these calls is given here.

The term ED50 denotes the midpoint of the dose-response relation.

The test system of data set [1] is Rattus norvegicus. The data set is described as follows: Behavioral effect in ip dosed Sprague-Dawley rat assessed as reduction in conditioned avoidance response compound administered 30 mins prior testing. It counts as functional. An outline of the steps: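 Morpurgo discrimination box: trained rats (250–400 g) must leave start chamber for lighted exit within 10 s or get shock. Two-trial control session before dosing; graded ip doses to groups of six or more; ten trials run 30 min post-injection. Avoidance failures expressed as percent of trials; ED50 = dose giving 50% failure.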

For data set [2], the system named is Rattus norvegicus. Kind of data set: Behavioral effect in Sprague-Dawley rat assessed as inhibition of d-amphetamine-induced stereotyped behaviour at 20 mg/kg, ip administered 15 mins post challenge measured every 15 mins for 4 hrs post challenge. It counts as functional, organism-based. Further details: dose 20 mg/kg. In outline: (§1)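 Rats (160–180 g), groups of four or more, given d-amphetamine 10 mg/kg ip, then graded ip doses of test agent or vehicle 15 min later; highest dose 20 mg/kg. Behaviour scored 0 (normal), 1 (excited), 2 (stereotyped) every 15 min for 4 h after amphetamine. MED = lowest dose antagonizing all amphetamine behavioural effects over the 4-h period.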

In data set [3] the test system is Rattus norvegicus. The data set is described as follows: Inhibition of epinephrine-induced mortality in ip dosed Sprague-Dawley rat compound administered 1 hr prior challenge measured over 24 hrs. It counts as functional. An outline of the steps: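 Groups of six or more rats (220–225 g) given graded ip doses; 1 h later epinephrine bitartrate 0.25 mg/kg iv, a dose lethal to untreated rats. Deaths recorded over 24 h. Protective ED50 (dose protecting 50% of rats from lethality) calculated by Litchfield–Wilcoxon method.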

In data set [4] the test system is Rattus norvegicus. The data set is described as follows: Behavioral effect in ip dosed Sprague-Dawley rat assessed as inhibition of d-amphetamine-induced stereotyped behaviour compound administered 15 mins post challenge measured every 15 mins for 4 hrs post challenge. It counts as functional. As to conditions: read-out: MED. In outline:
as §1

In a further data set the test system is Mus musculus. Kind of data set: Inhibition of isolation-induced fighting behaviour in ip dosed Swiss albino mouse measured after 30 mins to 3 hrs. It counts as functional. An outline of the steps: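 Albino mice (14–16 g) isolated 4–5 weeks; pairs showing maximal fighting in a morning control session were dosed ip and retested at 30 min and 3 h in 5-min observations. All-or-none: effective if no fighting episode; ED50 = dose abolishing fighting in 50% of pairs, by Litchfield–Wilcoxon.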

Data set [5] concerns Rattus norvegicus. The data set is described as follows: Induction of catalepsy in Sprague-Dawley rat at 5 mg/kg, ip measured after 1 to 24 hrs. The class given is organism-based. Further details: dose 5 mg/kg, route intraperitoneal. Conditions: in vivo. In outline:
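Rats (160–180 g), six per group, dosed ip at 5 mg/kg. Catalepsy scored at 1, 2, 4, 6 and 24 h by Wirth stages III and IV; highest mean cataleptic score given as percent of maximum attainable score.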

For `CC(C)(C)C1CCN2C[C@H]3c4ccccc4CCc4cccc(c43)[C@@H]2C1` (some centres not stated), the figures for the ED50 with Rattus norvegicus [1], in the data set on Rattus norvegicus [3] and with Mus musculus were 0.8 mg/kg, 19 mg/kg and 2.1 mg/kg, respectively. Further, the result in the data set on Rattus norvegicus [2] was inactive. For the same compound, in the data set with Rattus norvegicus [4], the minimal effective dose came to 0.62 mg/kg. Further, the Activity in the data set on Rattus norvegicus [5] is reported as 93%.
Regarding `c1ccc2c(c1)CCc1cccc3c1[C@H]2CN1CCCC[C@@H]31`, the result in the data set on Rattus norvegicus [2] was inactive.
Still for that read-out and setting: the value for `CC(C)(C)C1CCN2C[C@H]3c4ccccc4CCc4cccc(c43)[C@H]2C1` (relative stereo) was “inactive”.
Take `CC(C)(C)[C@@]1(O)CC[C@@H]2c3cccc4c3[C@@H](CN2C1)c1ccccc1CC4` (relative stereo): the outcome in the data set with Rattus norvegicus [2] was inactive.
Same read-out and setting: with `CC(C)(C)[C@]1(O)CC[C@H]2c3cccc4c3[C@@H](CN2C1)c1ccccc1CC4` (relative stereo) the entry was “inactive”; with `O[C@H]1CCN2C[C@H]3c4ccccc4CCc4cccc(c43)[C@@H]2C1` (relative stereo), “inactive”.
Same read-out and setting: with `c1ccc2c(c1)CCc1cccc3c1[C@H]2CN1CCC2(C[C@@H]31)OCCO2` (relative stereo) the entry was “inactive”.
Consider `CC(C)(C)[C@]1(O)CCN2C[C@H]3c4ccccc4CCc4cccc(c43)[C@@H]2C1` [BUTACLAMOL], for which the ED50 with Rattus norvegicus [1] worked out at 0.64 mg/kg; with Rattus norvegicus [3], 15 mg/kg; with Mus musculus, 1.9 mg/kg. Moreover, the minimal effective dose with Rattus norvegicus [4] came to 0.62 mg/kg. In the data set on Rattus norvegicus [5], this compound came in with an Activity of 60%.
